Source: ChEMBL document CHEMBL1132984 (J Med Chem, 2000)

Species on record: Rattus norvegicus
Assay: In vitro inhibitory concentration that relaxes KCL induced contraction in rat detrusor strips by 50%; contracted
Format: functional
Details: not given; call rule not given here
Summary of the method: (§1)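 Female Sprague-Dawley rat (250-350 g) detrusor strips, 4-5 mm by 10 mm, pretensioned 0.25-0.5 g in a tissue bath and contracted with an additional 15 mM KCl. Compounds added as cumulative concentrations to steady state. Contractility measured as 5 min area under the contraction curve per concentration; IC50 is the concentration relaxing KCl-induced contraction by 50%. Glyburide added at end.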

Row | SMILES | IC50
1 | N#Cc1ccc(Nc2c(NC3CCCCCC3)c(=O)c2=O)cc1 | contracted
2 | COc1ccc(C(C)/N=c2\c(O)c(O)\c2=N/c2ccc(C#N)cc2)cc1 (centres undefined) | contracted
3 | CC(/N=c1\c(O)c(O)\c1=N/c1ccccn1)C(C)(C)C (centres undefined) | contracted

Tested on: Rattus norvegicus
Assay: Effective dose in vivo for reduction in MAP in normotensive rat model after oral administration
Format: functional
Details: not given
Summary of the method: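 Normotensive rats given test compound orally in a separate group from the efficacy animals. Mean arterial pressure and heart rate recorded after dosing, with maximum % change in MAP from initial values reported. ED20 is the oral dose causing a 20% drop in MAP.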

Row | SMILES | ED20 [mg/kg]
4 | CCc1cc(C#N)ccc1Nc1c(N[C@H](C)C(C)(C)C)c(=O)c1=O | 2.3
5 | CC1(C)Oc2ccc(OC(F)(F)F)cc2[C@@H](N2Cc3ccccc3C2=O)[C@@H]1O | 0.2
6 | C[C@](O)(C(=O)Nc1ccc(C(=O)c2ccccc2)cc1)C(F)(F)F [ZD-6169] | 6.96

Species on record: Rattus norvegicus
Assay: In vitro inhibitory concentration that relaxes KCL induced contraction in rat detrusor strips by 50%; NE=no effect
Format: functional
Details: not given
Summary of the method: as §1

Row | SMILES | IC50
7 | CC(/N=c1\c(O)c(O)\c1=N/c1ccc(C#N)cc1)c1ccc(F)cc1 (centres undefined) | Not Active
8 | C[C@@H](/N=c1\c(O)c(O)\c1=N/c1ccc(C#N)c(O)c1)C(C)(C)C | Not Active
9 | CC(/N=c1\c(O)c(O)\c1=N/c1ccc(C#N)cc1)c1ccc([N+](=O)[O-])cc1 (centres undefined) | Not Active

Tested on: Rattus norvegicus
Assay: Effective dose in vivo for reduction in the frequency of spontaneous bladder contractions in the rat oral administration
Format: functional
Details: not given

Row | SMILES | ED50 [mg/kg]
10 | CCc1cc(C#N)ccc1Nc1c(N[C@H](C)C(C)(C)C)c(=O)c1=O | 0.13
11 | CC1(C)Oc2ccc(OC(F)(F)F)cc2[C@@H](N2Cc3ccccc3C2=O)[C@@H]1O | 0.3
12 | C[C@](O)(C(=O)Nc1ccc(C(=O)c2ccccc2)cc1)C(F)(F)F [ZD-6169] | 2.4

Tested on: not listed separately
Assay: Selectivity ratio of MAP ED20/bladder ED50
Format: functional
Details: not given
Summary of the method: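 Ratio of the oral ED20 for a 20% MAP drop in normotensive rats to the oral ED50 for a 50% reduction in spontaneous bladder contraction frequency in the urethral-obstructed rat instability model.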

Row | SMILES | Ratio
13 | CCc1cc(C#N)ccc1Nc1c(N[C@H](C)C(C)(C)C)c(=O)c1=O | 17.7
14 | CC1(C)Oc2ccc(OC(F)(F)F)cc2[C@@H](N2Cc3ccccc3C2=O)[C@@H]1O | 0.7
15 | C[C@](O)(C(=O)Nc1ccc(C(=O)c2ccccc2)cc1)C(F)(F)F [ZD-6169] | 2.9

Species on record: Rattus norvegicus
Assay: In vitro inhibitory concentration that relaxes KCL induced contraction in rat detrusor strips by 50%
Format: functional
Details: not given
Summary of the method: as §1

Row | SMILES | IC50 [µM]
16 | C[C@@H](/N=c1\c(O)c(O)\c1=N/c1ccc(C#N)cc1)C(C)(C)C (stereo in doubt; 43) | 24.3
17 | N#Cc1ccc(Nc2c(NC3CC4CCC3C4)c(=O)c2=O)cc1 (stereo in doubt; 58) | > 30
18 | N#Cc1ccc(Nc2c(NC3CC4CCC3C4)c(=O)c2=O)cc1 (stereo in doubt; 57) | 3.35
19 | C[C@@H](/N=c1\c(O)c(O)\c1=N/c1ccc(C#N)cc1)C(C)(C)C (stereo in doubt; 42) | 0.37

Same assay, conditions: Rattus norvegicus

Row | SMILES | IC50 [µM]
20 | CC(/N=c1\c(O)c(O)\c1=N/c1ccc(-n2ccnc2)cc1)C(C)(C)C (centres undefined) | > 30
21 | C[C@H](/N=c1\c(O)c(O)\c1=N/c1ccc(C#N)cc1)C1CCCCC1 | > 30
22 | CC(/N=c1\c(O)c(O)\c1=N/c1ccc(C#N)cc1)c1ccc(OC(F)(F)F)cc1 (centres undefined) | > 30
23 | CC(/N=c1\c(O)c(O)\c1=N/c1cccnc1O)C(C)(C)C (centres undefined) | > 30
24 | COC(=O)c1ccc(Nc2c(NC(C)C(C)(C)C)c(=O)c2=O)cc1 (centres undefined) | > 30
25 | CC(/N=c1\c(O)c(O)\c1=N/c1ccc(S(C)(=O)=O)cc1)C(C)(C)C (centres undefined) | > 30
26 | N#Cc1ccc(/N=c2\c(O)c(O)\c2=N/C(CO)c2ccccc2)cc1 (centres undefined) | 14.3
27 | CC(=O)c1ccc(/N=c2\c(O)c(O)\c2=N/C(C)C(C)(C)C)cc1 (centres undefined) | 21.2
28 | CCC(C)(C)/N=c1\c(O)c(O)\c1=N/c1ccc(C#N)cc1 | > 30
29 | CC(/N=c1\c(O)c(O)\c1=N/c1cncc(Br)c1)C(C)(C)C (centres undefined) | 11.7
30 | C/N=c1\c(O)c(O)\c1=N/c1ccc(C#N)cc1 | > 30
31 | CC(/N=c1\c(O)c(O)\c1=N/c1ccc(C(F)(F)F)cc1)C(C)(C)C (centres undefined) | > 30
32 | Nc1c(Nc2cccnc2)c(=O)c1=O | > 30
33 | CC(C)(/N=c1\c(O)c(O)\c1=N/c1ccc(C#N)cc1)c1ccccc1 | > 30
34 | CCCc1cc(C#N)ccc1/N=c1\c(O)c(O)\c1=N/[C@H](C)C(C)(C)C | 23.1
35 | N#Cc1ccc(Nc2c(NCc3ccccc3)c(=O)c2=O)cc1 | > 30
36 | C[C@H](/N=c1\c(O)c(O)\c1=N/c1ccc(C#N)cc1)c1ccccc1 | > 30

Row | SMILES | IC50 [µM]
37 | COc1cc(/N=c2\c(O)c(O)\c2=N/C(C)C(C)(C)C)c2ncccc2c1 (centres undefined) | > 30
38 | CC(C)(C)/N=c1\c(O)c(O)\c1=N/c1cnc2ccccc2c1 | > 30
39 | CC(/N=c1\c(O)c(O)\c1=N/c1ccc(-c2ccccc2)cc1)C(C)(C)C (centres undefined) | > 30
40 | CC(/N=c1\c(O)c(O)\c1=N/c1cnc2ccccc2c1)C(C)(C)C (centres undefined) | > 30
41 | CC[C@H](/N=c1\c(O)c(O)\c1=N/c1ccc(C#N)cc1)c1ccccc1 | > 30
42 | CC(/N=c1\c(O)c(O)\c1=N/c1ccc(OC(F)(F)F)cc1)C(C)(C)C (centres undefined) | > 30
43 | CCc1cc(Nc2c(N[C@H](C)C(C)(C)C)c(=O)c2=O)ccc1C#N | 17.6
44 | CC(C)/N=c1\c(O)c(O)\c1=N/c1ccc(C#N)cc1 | 13.7
45 | CC(C)(C)/N=c1\c(O)c(O)\c1=N/c1ccc2ncccc2c1 | > 30
46 | CSc1ccc(Nc2c(NC(C)C(C)(C)C)c(=O)c2=O)cc1 (centres undefined) | > 30
47 | CC(/N=c1\c(O)c(O)\c1=N/c1ccc(S(N)(=O)=O)cc1)C(C)(C)C (centres undefined) | > 30
48 | CC(/N=c1\c(O)c(O)\c1=N/c1ccccc1C#N)C(C)(C)C (centres undefined) | > 30
49 | N#Cc1ccc(Nc2c(NC3CCCCC3)c(=O)c2=O)cc1 | > 30
50 | CCCCCCC/N=c1\c(O)c(O)\c1=N/c1ccc(C#N)cc1 | > 30
51 | Cc1ccc(C(C)/N=c2\c(O)c(O)\c2=N/c2ccc(C#N)cc2)cc1 (centres undefined) | > 30
52 | CC(C)(C)C/N=c1\c(O)c(O)\c1=N/c1ccc(C#N)cc1 | > 30
53 | CC[C@@H](/N=c1\c(O)c(O)\c1=N/c1ccc(C#N)cc1)c1ccccc1 | 22.5

Next, values leading:

Row | IC50 [µM] | SMILES
54 | 4.78 | C[C@@H](/N=c1\c(O)c(O)\c1=N/c1ccc(C#N)cc1C(=O)c1ccccc1)C(C)(C)C
55 | 8.1 | CC(/N=c1\c(O)c(O)\c1=N/c1cccc2cccnc12)C(C)(C)C (centres undefined)
56 | 1.68 | C[C@@H](/N=c1\c(O)c(O)\c1=N/c1ccncc1)C(C)(C)C
57 | 0.09 | CCc1cc(C#N)ccc1Nc1c(N[C@H](C)C(C)(C)C)c(=O)c1=O
58 | 2.1 | CCC(C)/N=c1\c(O)c(O)\c1=N/c1ccc(C#N)cc1 (centres undefined)
59 | 3.05 | CC(/N=c1\c(O)c(O)\c1=N/c1cccc(C#N)c1)C(C)(C)C (centres undefined)
60 | 1.9 | C[C@@H](/N=c1\c(O)c(O)\c1=N/c1cccnc1)C(C)(C)C
61 | 0.63 | CC(N/C(=N\C#N)Nc1ccncc1)C(C)(C)C (single isomer, unassigned; (+)) [PINACIDIL ANHYDROUS]
62 | 6.05 | C[C@@H](/N=c1\c(O)c(O)\c1=N/c1ccc(C#N)cc1O)C(C)(C)C
63 | 0.63 | Cc1cc(/N=c2\c(O)c(O)\c2=N/[C@H](C)C(C)(C)C)ccc1C#N
64 | 1.08 | Cc1cc(C#N)ccc1/N=c1\c(O)c(O)\c1=N/[C@H](C)C(C)(C)C
65 | 11.5 | N#Cc1ccc(Nc2c(NC3CCCC3)c(=O)c2=O)cc1
66 | 0.041 | C[C@@H](/N=c1\c(O)c(O)\c1=N/c1ccc(C#N)cc1Cl)C(C)(C)C
67 | 4 | N#Cc1ccc(Nc2c(NC(c3ccccc3)C(F)(F)F)c(=O)c2=O)cc1 (centres undefined)
68 | 2.6 | C[C@@H](/N=c1\c(O)c(O)\c1=N/c1ccc(C#N)cc1)C1CCCCC1
69 | 1.9 | CC(C)C(C)/N=c1\c(O)c(O)\c1=N/c1ccc(C#N)cc1 (centres undefined)
70 | 2.4 | COc1ccc(Nc2c(NC(C)C(C)(C)C)c(=O)c2=O)cc1 (centres undefined)
71 | 1.26 | CC(/N=c1\c(O)c(O)\c1=N/c1ccc(Br)cc1)C(C)(C)C (centres undefined)

Row | IC50 [µM] | SMILES
72 | 1.95 | CC(/N=c1\c(O)c(O)\c1=N/c1cccnc1)C(C)(C)C (centres undefined)
73 | 3.34 | CCC(CC)/N=c1\c(O)c(O)\c1=N/c1ccc(C#N)cc1
74 | 2.56 | COc1ncccc1/N=c1\c(O)c(O)\c1=N/C(C)(C)C
75 | 2.8 | CC(C)(C)/N=c1\c(O)c(O)\c1=N/c1cccnc1
76 | 0.56 | CC(C)(C)/N=c1\c(O)c(O)\c1=N/c1ccc(C#N)cc1
77 | 0.74 | C[C@@H](/N=c1\c(O)c(O)\c1=N/c1ccc2[nH]ncc2c1)C(C)(C)C
78 | 0.34 | CC(/N=c1\c(O)c(O)\c1=N/c1ccc(CC#N)cc1)C(C)(C)C (centres undefined)
79 | 5.4 | CC(/N=c1\c(O)c(O)\c1=N/c1ccccc1)C(C)(C)C (centres undefined)
80 | 1.36 | CC(/N=c1\c(O)c(O)\c1=N/c1ccncc1)C(C)(C)C (centres undefined)
81 | 4.6 | C[C@@H](/N=c1\c(O)c(O)\c1=N/c1ccc2c[nH]nc2c1)C(C)(C)C
82 | 1.77 | CC(C)(C)/N=c1\c(O)c(O)\c1=N/c1cccnc1Cl
83 | 0.29 | COc1cc(C#N)ccc1/N=c1\c(O)c(O)\c1=N/[C@H](C)C(C)(C)C
84 | 0.93 | C[C@](O)(C(=O)Nc1ccc(C(=O)c2ccccc2)cc1)C(F)(F)F [ZD-6169]
85 | 0.67 | C[C@@H](/N=c1\c(O)c(O)\c1=N/c1ccc(C#N)c2c1CCCC2)C(C)(C)C
86 | 0.075 | C[C@@H](/N=c1\c(O)c(O)\c1=N/c1ccc(C#N)cc1Br)C(C)(C)C
87 | 1.84 | CC(C)(C)/N=c1\c(O)c(O)\c1=N/c1cccc2cnccc12
88 | 4.3 | C[C@@H](/N=c1\c(O)c(O)\c1=N/c1ccc(C#N)c(Cl)c1)C(C)(C)C
89 | 0.056 | C[C@@H](/N=c1\c(O)c(O)\c1=N/c1ccc(C#N)cc1)c1ccccc1
